According to ChEMBL document CHEMBL3853316 (J Med Chem, 2016):

Legend:
[1] = Half life in human liver microsomes; assay type: ADME
[2] = Half life in dog liver microsomes; assay type: ADME, Canis lupus familiaris
[3] = Half life in rat liver microsomes; assay type: ADME
[4] = Oral bioavailability in dog at 1 mg/kg; assay type: ADME, organism-based, Canis lupus familiaris; conditions: in vivo
Procedure, shortened: (§1)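 Dogs (n = 3) were dosed at 0.2 mg/kg iv and 1.0 mg/kg po for pharmacokinetic parameters.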

[5] = Clearance in dog at 0.2 mg/kg, iv and 1 mg/kg, po; assay type: ADME, organism-based, Canis lupus familiaris; conditions: in vivo; procedure, shortened: as §1
[6] = Volume of distribution at steady state in dog at 0.2 mg/kg, iv and 1 mg/kg, po; assay type: ADME, organism-based, Canis lupus familiaris; conditions: in vivo, read-out: Vdss; procedure, shortened: as §1
[7] = Half life in dog at 0.2 mg/kg, iv and 1 mg/kg, po; assay type: ADME, organism-based, Canis lupus familiaris; conditions: in vivo; procedure, shortened: as §1
[8] = Dissociation constant, pKa of the compound in methanol/water by spectrophotometric titration method; assay type: physicochemical

SMILES | half-life [1] [min] | half-life [2] [min] | half-life [3] [min] | bioavailability [4] [%] | clearance [5] [mL/min/kg] | Vd [6] [L/kg] | half-life [7] [min] | pKa [8]
Cc1cc2ccc1[C@@H](C)COC(=O)Nc1ccc(S(=O)(=O)C3CC3)c(c1)CN(C)C(=O)[C@@H]2Nc1cc2ccnc(N)c2cc1F | 95 | 7 | 10 | < 1 | 11 | 4 | 360 | –
Cc1cc2ccc1[C@@H](C)COC(=O)Nc1ccc(OC(F)(F)F)c(c1)CN(C)C(=O)[C@@H]2Nc1ccc2c(N)nccc2c1 | 130 | 140 | 37 | 22 | – | – | – | –

Second part, the compound after the results:

half-life [1] [min] | half-life [2] [min] | half-life [3] [min] | bioavailability [4] [%] | clearance [5] [mL/min/kg] | Vd [6] [L/kg] | half-life [7] [min] | pKa [8] | SMILES
> 120 | 110 | 12 | 1 | – | – | – | 8.7 | Cc1cc2ccc1[C@@H](C)COC(=O)Nc1ccc(S(=O)(=O)C3CC3)c(c1)CN(C)C(=O)[C@@H]2Nc1ccc2c(N)nccc2c1
120 | 39 | 3.3 | 24 | 13 | 8 | 480 | 8 | Cc1cc2ccc1[C@@H](C)COC(=O)Nc1ccc(S(=O)(=O)C3CC3)c(c1)CN(C)C(=O)[C@@H]2Nc1cc(F)c2c(N)nccc2c1
45 | 26 | 1.9 | 40 | 8 | 5 | 480 | 7.1 | Cc1cc2ccc1[C@@H](C)COC(=O)Nc1ccc(S(=O)(=O)C3CC3)c(c1)CN(C)C(=O)[C@@H]2Nc1ccc2c(N)ncc(F)c2c1
